Compound activity from PubChem BioAssay.
Hits are enriched below; roughly 1.9% of the tested compounds scored in any of these assays.
NR2E3 ag-1 – activates human NR2E3 receptor. Q9Y5X4. CHO-S Gal4-NCOR/VP16-NR2E3 two-hybrid, luciferase. inhibition of corepressor binding, % at 3.98 µM. hit rate 0.35% among 360,000. AID 602229;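 active = inhibition above the mean of all tested compounds plus 3 SD, cut at about 70% in these data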;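 note: 0% = DMSO with NR2E3 transfected cells and 100% = cells lacking NR2E3 construct; higher means lower luciferase signal from less NR2E3 corepressor binding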
Target sequence (Q9Y5X4 whole entry, looked up, the tested form may be a part): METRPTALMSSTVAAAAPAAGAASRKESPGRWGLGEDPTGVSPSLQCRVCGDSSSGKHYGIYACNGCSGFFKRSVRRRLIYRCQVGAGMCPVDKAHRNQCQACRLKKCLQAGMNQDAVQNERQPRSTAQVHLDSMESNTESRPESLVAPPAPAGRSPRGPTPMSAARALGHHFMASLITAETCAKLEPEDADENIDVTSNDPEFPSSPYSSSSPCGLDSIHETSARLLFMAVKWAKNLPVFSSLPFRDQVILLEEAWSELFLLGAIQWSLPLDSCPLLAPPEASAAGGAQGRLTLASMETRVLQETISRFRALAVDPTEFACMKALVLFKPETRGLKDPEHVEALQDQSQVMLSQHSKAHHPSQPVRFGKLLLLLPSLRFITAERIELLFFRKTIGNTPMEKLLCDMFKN
PG9 binder – PG9 antibody binding by small molecule; TR-FRET gp120-PG9 antibody binding; inhibition, % at 6.7 µM; hit rate 0.43% among 360,000; in the data active = inhibition above about 8.5%
MT1-MMP act inh – MT1-MMP (human) activation inhibition; P50281; HT1080 RFP-PRO-GFP cells, GFP/RFP ratio fluorescence, overnight; percent of plate control window, DMSO zero; GFP/RFP ratio change, % at 20 µM; hit rate 0.061% among 360,000; AID 651647;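 active = GFP/RFP ratio change of at least 30% with cell ATP level not reduced by more than half and red fluorescence within 50% of control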
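Assay system: HT1080 cells carrying an RFP-PRO-GFP reporter | Dosing: Single dose of 20 µM compound, 1% DMSO final | Incubation: Cells overnight before dosing, compound overnight, 37 °C, 5% CO2 | Evaluation: GFP/RFP fluorescence ratio | Control set: DMSO and RFP-L50D-GFP cell wells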
SKN-1 inh – C. elegans SKN-1 inhibition | inhibition, % at 21.8 µM | hit rate 0.49% among 360,000 | C. elegans VP596 Pgst-4::GFP/RFP ratio, acrylamide-induced, 24 h | AID 624304;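 active = interference check ratio from 0.5 to 1.5 plus GFP to RFP signal ratio inhibition reaching or exceeding a fixed threshold, cut at about 30% in these data, passing the limit was not always enough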
NR2E3 ag-2 – agonists of human nuclear receptor NR2E3. Q9Y5X4. GST-NR2E3/biotin-RetCOR TR-FRET, 1536-well. inhibition of corepressor binding, % at 4.78 µM. hit rate 0.12% among 320,000. AID 2300;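 active = percent inhibition above the cutoff of mean plus 3 SD of all tested compounds, set per screening campaign, cut at about 20% in these data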;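 note: 0% = DMSO wells and 100% = biotin wells as full block of FRET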
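Material – GST-tagged NR2E3 plus biotinylated RetCOR corepressor · Quantity – NR2E3 fusion 1.35 nM · Times – 5 h incubation at 4 °C · Medium – pH 7.5 Tris-based buffer · Technique – TR-FRET, Eu(K)-anti-GST donor, streptavidin-D2 acceptor, ex 340, em 617/671 nm · Benchmarks – high control biotin, low control 0.6% DMSO · Format – 1536-well plates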
Rev-erbA mod – Rev-erb alpha (human) modulation. P20393. hit rate 0.79% among 370,000. Rev-erbα–FITC-DNA binding, fluorescence polarization, 90 min. activity, % at 10 µM;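 active = activity above about 14%, limit read from the data; passing the limit was not always enough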;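 note: 0% = DMSO wells with 35 nM protein and 100% = DMSO wells with 750 nM protein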
PG9 binder conf – PG9 antibody binding, confirmed; shares compounds with PG9 binder; TR-FRET PG9 antibody binding, biochemical; inhibition, % at 6.7 µM; hit rate 90% among 1,500; AID 651571; in the data active = inhibition above about 9%
PGV04 counter – PGV04 control antibody binding, counter-screen; hit rate 95% among 1,500; AID 651604; TR-FRET PGV04 antibody-gp120 binding, biochemical; shares compounds with PG9 binder; inhibition, % at 6.7 µM; in the data active = inhibition above about 9.5%
* hit, by the source's call; x = no result shown.

SMILES	NR2E3 ag-1	PG9 binder	MT1-MMP act inh	SKN-1 inh	NR2E3 ag-2	Rev-erbA mod	PG9 binder conf	PGV04 counter
CC(=O)c1c(C)[nH]c(C(=O)Nc2ccc(C)cc2Br)c1C	-138	10*	-3	7	1	0	8	11*
CCOc1ccc(CC(=O)Nc2c(C(=O)Nc3ccccc3)oc3ccccc23)cc1OCC	-16	23*	2	3	5	13	22*	33*
Cn1cc(-c2cccc3[nH]cc(-c4ccccc4)c23)c2ccccc21	x	x	x	x	x	5	x	x
O=C1C(=O)N(CCCN2CCOCC2)C(c2ccc(Cl)cc2)/C1=C(\O)c1ccc2c(c1)OCCO2 (stereo unspecified)	0	10*	0	7	2	0	23*	27*
O=C(CSc1nc2ccccc2c(=O)n1Cc1ccc(F)cc1)NCc1cccs1	-21	16*	0	-3	5	4	16*	33*
C=CCOc1cccc(C2/C(=C(\O)c3ccc4c(c3)OCCO4)C(=O)C(=O)N2CCN2CCOCC2)c1 (stereo unspecified)	13	9.3*	0	7	12	-7	16*	21*
CN(c1ccc(C(=O)COC(=O)C2CC2)cc1)S(C)(=O)=O	-37	14*	3	-2	x	4	18*	20*
CCOC(=O)C1CCN(C(=O)c2ccc(N(C)S(C)(=O)=O)cc2)CC1	-4	0	0	4	1	-4	x	x
CC(=O)c1c(C)[nH]c(C(=O)Nc2cc(C)ccc2C)c1C	-20	0	0	9	5	-2	x	x
COc1ccc(/C(O)=C2/C(=O)C(=O)N(CC3CCCO3)C2c2cccc(OC)c2)cc1 (stereo unspecified)	-8	2	-1	-2	13	-1	x	x
C[C@@H]1ON(C)[C@H]2C[C@H]3c4[nH]c5cccc(-c6cccc(F)c6)c5c4CCN3C(=O)[C@@H]12	x	0	x	x	x	-5	x	x
Cc1ccc(NC(=O)CCn2cnc3ccccc3c2=O)cc1Cl	4	13*	3	-14	0	9	18*	23*
O=C(CS(=O)Cc1ccco1)NC/C=C\COc1cc(CN2CCCCC2)ccn1 (stereo unspecified)	x	x	x	x	x	-4	x	x
C=Cc1c(C)/c2[n-]/c1=C\c1[n-]c(c(CC)c1C)/C=c1\[n-]c3c(c1C)C(=O)C(C(=O)O)C=3c1[n-]c(c(C)c1CCC(=O)O)\C=2.[Cu] (stereo unspecified)	x	x	x	x	x	-37	x	x
Cc1ccc(CNc2nc3cc(-c4ccccc4)sc3c(=O)n2C)c(C)c1	-14	0	-3	19	x	6	x	x
COc1cccc(C2/C(=C(\O)c3ccc4c(c3)OCCO4)C(=O)C(=O)N2CC2CCCO2)c1 (stereo unspecified)	-3	9.2*	x	0	x	1	16*	20*
CCCc1nc2ccccc2c(=O)n1CC(=O)c1ccc(OC)cc1	8	10.0*	0	12	-1	2	11*	15*
COC(=O)c1cccc(-n2cnnn2)c1	6	-1	1	6	4	-5	x	x
O=C1C(=O)N(CCN2CCOCC2)C(c2ccccc2)/C1=C(\O)c1ccc2c(c1)OCCO2 (stereo unspecified)	-12	15*	-4	-5	11	-6	21*	23*
COc1cccc(CN(C(=O)Cc2c[nH]c3ccccc23)C(C(=O)NC2CCCCC2)c2cccs2)c1 (stereo unspecified)	-21	2	-29	-1	2	6	x	x
CC(C)C[C@H]1COc2cc(N3CCCC3)ccc2S(=O)(=O)N1	x	1	x	x	x	0	x	x
CCOc1ccc(-c2n[nH]c(=S)o2)cc1	-48	0	2	0	3	-2	x	x
CCOC(=O)c1ccccc1NC(=O)C1CCN(c2ncnc3sc(C)c(C)c23)CC1	2	x	x	-10	-1	x	x	x
CC(c1ccccc1)n1cc(C(=O)N2CCCC2)nn1 (stereo unspecified)	x	x	x	x	x	-5	x	x
CCCCC(CC)COC(=O)c1ccc(Nc2nc(Nc3ccc(C(=O)OCC(CC)CCCC)cc3)nc(Nc3ccc(C(=O)OCC(CC)CCCC)cc3)n2)cc1 (stereo unspecified)	x	x	x	x	x	7	x	x
SMILES	NR2E3 ag-1	PG9 binder	MT1-MMP act inh	SKN-1 inh	NR2E3 ag-2	Rev-erbA mod	PG9 binder conf	PGV04 counter
CCOC(=O)c1cccc(Nc2ncnc3ccc(C)cc23)c1	-21	-1	-2	-20	1	7	x	x
COc1cccc(NC(=O)CSc2nc3scc(C)c3c(=O)[nH]2)c1	-14	26*	0	5	3	8	29*	43*
O=C(CSc1nc2ccccc2c(=O)n1Cc1ccco1)NCc1ccccc1	3	-1	-59	-4	-1	3	x	x
COc1ccc(C(=O)NCCNc2nc3ccc(C)cc3cc2C#N)cc1	-30	45*	0	16	-1	-6	12*	36*
Cc1ccccc1NC(=O)CCC(=O)OCC(=O)c1ccc(-c2ccccc2)cc1	-5	13*	-4	-7	-1	0	13*	24*
CCCCCCCCCCC[C@@H](C[C@H]1OC(=O)[C@H]1CCCCCC)OC(=O)[C@@H](CC(C)C)NC=O	x	x	x	x	x	-6	x	x
COc1ccc(-c2cc3nc(NCc4ccc(C)cc4C)n(C)c(=O)c3s2)cc1OC	-29	13*	-12	14	x	12	13*	20*
CCc1c(C(=O)Nc2cc(C)ccc2OC)[nH]c(C)c1C(C)=O	-19	20*	-5	-11	1	-2	19*	24*
Cc1sc2ncnc(N3CCC(C(=O)Nc4ccccc4C(C)(C)C)CC3)c2c1C	-15	13*	-15	8	2	3	17*	21*
CCOC(=O)c1ccc(Nc2ncnc3ccc(C)cc23)cc1	-31	8.9*	-6	-28	4	7	14*	22*
CCOc1ccccc1-c1n[nH]c(=S)o1	-8	11*	-4	2	6	-3	14*	19*
Cc1ccc(C2/C(=C(\O)c3ccc4c(c3)OCCO4)C(=O)C(=O)N2CC2CCCO2)cc1 (stereo unspecified)	5	9.7*	0	4	x	8	20*	22*
CCOc1ccc2nc(NCCNC(=O)Nc3cccc(C)c3)c(C#N)cc2c1	-7	9.8*	-6	12	1	-1	15*	32*
CC(C)c1ccc(C2/C(=C(\O)c3ccc4c(c3)OCCO4)C(=O)C(=O)N2CCN2CCOCC2)cc1 (stereo unspecified)	-5	5	3	5	5	6	x	x
